Active and inactive are the calls of the source. No cut-off for these calls is given here.
Columns and labels:
MV4-11 [1] = experiment: Induction of cell death in human MV4-11 cells assessed as increase in PI uptake at 6.25 uM incubated for 6 hrs by PI staining based fluorescence analysis; format: functional
Summary of the method: (§1)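 PI flux assay. 2 × 10^4 MV4;11 (WT, CARD8−/− or CASP1−/−) or OCI-AML2 cells in RPMI were given compound at 6.25 μM plus PI at 10 μM final. Fluorescence (Ex/Em 535/617 nm) was read every 5 min at 37 °C for 6 h, baseline-corrected to DMSO and normalized to the maximum response. n = 3.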

MV4-11 [2] = experiment: Induction of cell death in CASP1 knockout human MV4-11 cells assessed as increase in PI uptake at 6.25 uM incubated for 6 hrs by PI staining based fluorescence analysis; format: functional; summary of the method: as §1
MV4-11 [3] = experiment: Induction of cell death in CARD8 knockout human MV4-11 cells assessed as increase in PI uptake at 6.25 uM incubated for 6 hrs by PI staining based fluorescence analysis; format: functional; summary of the method: as §1
OCI-AML2 [4] = experiment: Induction of cell death in CARD8 knockout human OCI-AML2 cells assessed as reduction in cell viability incubated for 24 hrs by celltiter-glo assay; format: functional, cell-based
Summary of the method: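 OCI-AML2 cells, WT or CARD8−/−, were grown in RPMI 1640 with 10% FBS and plated at 2000 cells/well. Compound was added over a range of concentrations for 24 h, and viability was then read by CellTiter-Glo luminescence. Means ± SEM, n = 3.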

MV4-11 [5] = experiment: Induction of pyroptosis in human MV4-11 cells assessed as LDH release at 20 uM incubated for 24 hrs; format: functional, cell-based
Summary of the method: (§2)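 Cells (MV4;11, OCI-AML2 or THP-1; WT or the knockout named) plated at 5 × 10^5 cells/well and exposed to 20 μM compound for 24 h. LDH in the supernatant was measured relative to a Triton X-100 lysis control. For immunoblots, cells were washed in PBS, sonicated, protein-normalized, run on SDS-PAGE and probed for GSDMD cleavage. n = 3.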

OCI-AML2 [6] = experiment: Induction of pyroptosis in human OCI-AML2 cells assessed as LDH release at 20 uM incubated for 24 hrs; format: functional, cell-based; summary of the method: as §2
THP-1 [7] = experiment: Induction of pyroptosis in human THP-1 cells assessed as LDH release at 20 uM incubated for 24 hrs; format: functional, cell-based; summary of the method: as §2
THP-1 [8] = experiment: Induction of pyroptosis in human THP-1 cells assessed as GSDMD cleavage at 20 uM incubated for 24 hrs by immunoblot analysis; format: functional, cell-based; summary of the method: as §2
T-cell = experiment: Induction of pyroptosis in human T cells expressing CARD8 assessed as GSDMD cleavage at 20 uM incubated for 24 hrs by immunoblot analysis; format: functional, cell-based
Summary of the method: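 Resting human primary T cells (>90% purity) were thawed and cultured in RPMI-1640 with 10% FBS and 30 U/mL IL-2. They were exposed to 20 μM compound for 24 h, lysed, and immunoblotted for GSDMD cleavage.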

BMDM = experiment: Induction of pyroptosis in C57BL/6J mouse BMDM cells expressing NLRP1A and NLRP1B allele 2 assessed as LDH release at 20 uM incubated for 24 hrs; format: functional, cell-based
Summary of the method: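 Bone marrow cells from femurs and tibias of 7–12-week-old C57BL/6J mice were RBC-lysed and differentiated for 6 days at 37 °C in DMEM with 10% FBS and 15–20% L-cell medium, then replated. Cells were exposed to 20 μM compound for 24 h. Read-outs were LDH release against a lysis control and GSDMD immunoblot.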

THP-1 [9] = experiment: Induction of pyroptosis in DPP8/9 knockout human THP-1 cells assessed as LDH release at 20 uM incubated for 24 hrs; format: functional, cell-based; summary of the method: as §2
THP-1 [10] = experiment: Induction of pyroptosis in DPP8/9 knockout human THP-1 cells assessed as GSDMD clevage at 20 uM incubated for 24 hrs by immunoblot analysis; format: functional, cell-based; summary of the method: as §2
THP-1 [11] = experiment: Induction of pyroptosis in CARD8 knockout human THP-1 cells harboring dox-inducible […] E274R mutant assessed as cell death by measuring LDH release at 20 uM pretreated with doxycycline for 16 hrs followed by compound addition and measured after 6 hrs; format: functional, cell-based
Summary of the method: (§3)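 CARD8−/− THP-1 cells carrying a doxycycline-inducible CARD8 E274R mutant were exposed or not to DOX at 100 ng/mL for 16 h. Compound was then added at 20 μM for 6 h, followed by LDH release and immunoblot analysis.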

THP-1 [12] = experiment: Induction of pyroptosis in CARD8 knockout human THP-1 cells harboring dox-inducible […] E274R mutant assessed as GSDMD cleavage at 20 uM pretreated with doxycycline for 16 hrs followed by compound addition and measured after 6 hrs by immunoblot analysis; format: functional, cell-based; summary of the method: as §3
MV4-11 [13] = experiment: Cytotoxicity against human MV4-11 cells assessed as reduction in cell viability at 1 uM incubated for 24 hrs by celltiter-glo assay relative to control; format: functional
Summary of the method: (§4)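 Single-dose viability screen. MV4;11 or OCI-AML2 cells at 2000 cells/well were exposed to 1 μM compound for 24 h. Viability was read by CellTiter-Glo luminescence and expressed as percent inhibition. Values are means of three biological replicates.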

OCI-AML2 [14] = experiment: Cytotoxicity against human OCI-AML2 cells assessed as reduction in cell viability at 1 uM incubated for 24 hrs by celltiter-glo assay relative to control; format: functional; summary of the method: as §4
[15] = target: T1, Xaa-Pro dipeptidase (Homo sapiens) (UniProt P12955); experiment: Inhibition of recombinant human PEPD using Ala-Pro as substrate assessed as alanine release by measuring increase in fluorescense signal at 1 uM by fluorescence based analysis relative to control
T1 sequence (whole entry): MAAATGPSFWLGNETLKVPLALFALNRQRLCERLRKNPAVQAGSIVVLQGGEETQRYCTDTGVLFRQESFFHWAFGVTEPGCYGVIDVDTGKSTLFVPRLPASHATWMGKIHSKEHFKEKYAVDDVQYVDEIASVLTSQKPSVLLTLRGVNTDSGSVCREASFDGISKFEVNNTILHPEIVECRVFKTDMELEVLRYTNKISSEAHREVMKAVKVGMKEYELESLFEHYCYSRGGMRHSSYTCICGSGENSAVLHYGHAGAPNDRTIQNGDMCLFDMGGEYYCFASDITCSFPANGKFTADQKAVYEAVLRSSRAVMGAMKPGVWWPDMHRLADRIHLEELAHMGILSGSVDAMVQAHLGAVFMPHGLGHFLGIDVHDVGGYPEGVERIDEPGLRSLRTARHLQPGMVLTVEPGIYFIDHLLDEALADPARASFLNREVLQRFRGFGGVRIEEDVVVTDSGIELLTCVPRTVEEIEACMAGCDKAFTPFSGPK
Summary of the method: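 Recombinant human PEPD at 50 nM was incubated with Ala-Pro at 40 μM final and compound. Released alanine was detected by coupled alanine transaminase/pyruvate oxidase conversion to H2O2 and resorufin fluorescence (Ex/Em 535/587 nm) at 25 °C.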

THP-1 [16] = experiment: Induction of pyroptosis in PEPD knockout human THP-1 cells assessed as GSDMD clevage at 20 uM incubated for 24 hrs by immunoblot analysis; format: functional, cell-based; summary of the method: as §2
THP-1 [17] = experiment: Induction of pyroptosis in XPNPEP1 knockout human THP-1 cells assessed as LDH release at 20 uM incubated for 24 hrs; format: functional, cell-based; summary of the method: as §2
THP-1 [18] = experiment: Induction of pyroptosis in XPNPEP1 knockout human THP-1 cells assessed as GSDMD clevage at 20 uM incubated for 24 hrs by immunoblot analysis; format: functional, cell-based; summary of the method: as §2

SMILES	Activity (MV4-11 [1])	Activity (MV4-11 [2])	Activity (MV4-11 [3])	Activity (OCI-AML2 [4])	Activity (MV4-11 [5])	Activity (OCI-AML2 [6])	Activity (THP-1 [7])	Activity (THP-1 [8])	Activity (T-cell)	Activity (BMDM)	Activity (THP-1 [9])	Activity (THP-1 [10])	Activity (THP-1 [11])	Activity (THP-1 [12])	Activity (MV4-11 [13]) [%]	Activity (OCI-AML2 [14]) [%]	inhibition [15] [%]	Activity (THP-1 [16])	Activity (THP-1 [17])	Activity (THP-1 [18])
COC(=O)[C@H](CC(C)C)NC(=O)[C@@H]1CCCN1C(=O)[C@@H](O)[C@H](N)CC(C)C	Active	inactive	inactive	inactive	Active	Active	Active	Active	Active	inactive	inactive	inactive	inactive	inactive	45	37	60	Active	Active	Active
COC(=O)[C@@H]1CCCN1C(=O)[C@@H](O)[C@H](N)CC(C)C	Active	inactive	inactive	inactive	Active	Active	Active	Active	Active	inactive	inactive	inactive	inactive	inactive	72	42	48	Active	Active	Active

Source: ChEMBL document CHEMBL5380787, “Optimized M24B Aminopeptidase Inhibitors for CARD8 Inflammasome Activation” (J Med Chem, 2023)
